ChEMBL document CHEMBL4152267, “Structure-based design of novel quinoxaline-2-carboxylic acids and analogues as Pim-1 inhibitors” (Eur J Med Chem, 2018)
Structures can show the parent of a compound that is named as a salt.

Experiments:
[1] = target: Serine/threonine-protein kinase pim-1 (Homo sapiens, UniProt P11309); assay: Inhibition of recombinant human Pim1 expressed in bacterial expression system using histone H1 as substrate after 30 mins by ADP-Glo reagent based luminescence assay
How it was run: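 Recombinant human Pim-1 (bacterially expressed) with histone H1 at 0.8 µg/µL, 10 µM ATP, in 40 mM Tris pH 7.5, 20 mM MgCl₂ and 0.1 mg/mL BSA, for 30 min at 30 °C. ADP-Glo reagent stops the reaction (50 min, rt), then detection reagent is added (1 h, rt) and luminescence is read.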

[2] = target: T1, Serine/threonine-protein kinase haspin (Homo sapiens, UniProt Q8TF76); assay: Inhibition of recombinant human haspin kinase domain (470 to 798 residues) expressed in bacterial expression system using histone H3 peptide as substrate after 30 mins by ADP-Glo reagent based luminescence assay
T1 sequence (Q8TF76 whole entry): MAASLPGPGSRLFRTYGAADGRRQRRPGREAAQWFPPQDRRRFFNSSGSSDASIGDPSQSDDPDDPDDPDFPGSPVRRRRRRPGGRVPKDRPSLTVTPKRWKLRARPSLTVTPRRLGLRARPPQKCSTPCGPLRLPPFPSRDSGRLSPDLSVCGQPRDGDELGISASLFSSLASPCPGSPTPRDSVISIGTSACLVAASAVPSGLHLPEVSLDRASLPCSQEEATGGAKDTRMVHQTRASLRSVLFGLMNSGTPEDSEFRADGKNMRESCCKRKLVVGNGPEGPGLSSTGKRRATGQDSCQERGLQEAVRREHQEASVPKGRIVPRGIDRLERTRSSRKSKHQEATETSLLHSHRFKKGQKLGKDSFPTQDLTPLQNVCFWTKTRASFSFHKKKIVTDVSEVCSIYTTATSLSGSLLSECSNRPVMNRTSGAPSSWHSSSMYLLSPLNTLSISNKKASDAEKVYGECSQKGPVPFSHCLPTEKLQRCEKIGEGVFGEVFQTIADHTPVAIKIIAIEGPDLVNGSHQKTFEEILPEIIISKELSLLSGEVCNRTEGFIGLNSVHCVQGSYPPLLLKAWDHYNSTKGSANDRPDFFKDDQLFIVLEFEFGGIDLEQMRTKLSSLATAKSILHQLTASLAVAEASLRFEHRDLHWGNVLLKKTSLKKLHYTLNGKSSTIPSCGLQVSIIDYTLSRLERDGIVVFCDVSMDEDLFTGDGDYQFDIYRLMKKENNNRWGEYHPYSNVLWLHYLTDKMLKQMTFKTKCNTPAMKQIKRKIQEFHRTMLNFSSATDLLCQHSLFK

KU812 cell line = assay: Cytotoxicity against human KU812 cells assessed as reduction in cell viability after 48 hrs by MTT assay; type: functional, cell-based; settings: KU812, 48 h
[3] = target: Dual specificity protein kinase CLK1 (Mus musculus, UniProt P22518)
Chain of Dual specificity protein kinase CLK1 (P22518 whole entry): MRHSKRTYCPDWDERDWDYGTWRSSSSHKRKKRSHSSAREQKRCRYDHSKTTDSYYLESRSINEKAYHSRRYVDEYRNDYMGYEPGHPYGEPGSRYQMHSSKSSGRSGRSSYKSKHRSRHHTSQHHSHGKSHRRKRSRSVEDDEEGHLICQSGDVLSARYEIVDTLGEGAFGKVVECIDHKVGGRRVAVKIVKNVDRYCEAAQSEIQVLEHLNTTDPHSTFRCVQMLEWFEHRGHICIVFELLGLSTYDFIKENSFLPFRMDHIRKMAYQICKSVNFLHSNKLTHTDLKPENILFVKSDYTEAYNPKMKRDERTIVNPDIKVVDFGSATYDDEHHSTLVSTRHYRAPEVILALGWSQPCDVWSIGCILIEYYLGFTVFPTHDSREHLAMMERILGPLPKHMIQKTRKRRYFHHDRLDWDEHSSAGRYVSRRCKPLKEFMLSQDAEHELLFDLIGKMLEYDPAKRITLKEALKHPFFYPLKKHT

CDK9/cyclin T1 = CDK9/cyclin T1 (Homo sapiens, UniProt P50750); assay: Inhibition of recombinant human CDK9/CyclinT expressed in baculovirus infected Sf9 insect cells using YSPTSPSYSPTSPSYSPTSPSKKKK as substrate after 30 mins by ADP-Glo reagent based luminescence assay
Chain of CDK9/cyclin T1 (O60563 whole entry): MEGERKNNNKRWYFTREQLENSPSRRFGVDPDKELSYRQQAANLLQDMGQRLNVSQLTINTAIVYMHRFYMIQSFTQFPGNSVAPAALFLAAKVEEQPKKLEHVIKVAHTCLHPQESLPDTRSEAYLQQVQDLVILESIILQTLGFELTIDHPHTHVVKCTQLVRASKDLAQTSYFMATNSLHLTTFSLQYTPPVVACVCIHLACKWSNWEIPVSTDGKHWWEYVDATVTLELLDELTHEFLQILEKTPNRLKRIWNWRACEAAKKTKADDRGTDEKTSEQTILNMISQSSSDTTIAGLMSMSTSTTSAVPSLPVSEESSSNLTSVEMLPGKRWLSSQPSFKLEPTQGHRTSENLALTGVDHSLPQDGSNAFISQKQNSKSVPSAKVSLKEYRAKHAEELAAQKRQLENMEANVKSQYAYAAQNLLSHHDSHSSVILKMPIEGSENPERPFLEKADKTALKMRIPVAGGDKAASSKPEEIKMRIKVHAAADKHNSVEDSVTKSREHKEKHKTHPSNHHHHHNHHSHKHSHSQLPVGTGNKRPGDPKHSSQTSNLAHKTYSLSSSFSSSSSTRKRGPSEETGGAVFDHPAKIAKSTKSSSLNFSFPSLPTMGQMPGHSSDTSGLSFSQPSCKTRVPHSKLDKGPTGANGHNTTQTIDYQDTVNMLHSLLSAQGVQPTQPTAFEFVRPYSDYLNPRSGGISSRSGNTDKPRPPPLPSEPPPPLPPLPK
Chain of CDK9/cyclin T1 (P50750 whole entry): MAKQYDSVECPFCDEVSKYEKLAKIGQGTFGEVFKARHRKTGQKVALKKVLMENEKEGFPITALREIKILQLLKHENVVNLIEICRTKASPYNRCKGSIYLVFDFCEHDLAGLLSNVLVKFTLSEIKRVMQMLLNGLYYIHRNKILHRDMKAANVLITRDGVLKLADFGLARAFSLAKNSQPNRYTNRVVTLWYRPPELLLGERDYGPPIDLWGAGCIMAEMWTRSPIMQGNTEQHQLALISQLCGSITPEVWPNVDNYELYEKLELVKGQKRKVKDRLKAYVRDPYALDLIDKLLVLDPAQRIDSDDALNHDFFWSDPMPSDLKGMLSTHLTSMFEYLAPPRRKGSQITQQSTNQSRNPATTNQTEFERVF

CDK2/Cyclin A2 = CDK2/Cyclin A2 (Homo sapiens, UniProt P24941); assay: Inhibition of human CDK2/CyclinA using histone H1 as substrate after 30 mins by ADP-Glo reagent based luminescence assay; type: protein-complex assay
[4] = target: Glycogen synthase kinase-3 (Sus scrofa, UniProt B2LUN4+I6LNT8)
[5] = target: Dual specificity tyrosine-phosphorylation-regulated kinase 1A (Rattus norvegicus, UniProt Q63470)

Chain of Serine/threonine-protein kinase pim-1 (P11309 whole entry): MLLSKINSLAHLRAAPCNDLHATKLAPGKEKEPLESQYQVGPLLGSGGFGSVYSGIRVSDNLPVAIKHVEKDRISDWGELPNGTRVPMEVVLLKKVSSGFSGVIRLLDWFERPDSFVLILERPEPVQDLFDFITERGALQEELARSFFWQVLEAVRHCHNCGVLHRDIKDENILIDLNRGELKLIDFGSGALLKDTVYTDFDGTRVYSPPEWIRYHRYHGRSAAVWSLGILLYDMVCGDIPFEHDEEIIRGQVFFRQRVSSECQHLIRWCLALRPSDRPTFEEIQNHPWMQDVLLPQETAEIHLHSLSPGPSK

Row | SMILES | IC50 [1] [µM] | IC50 [2] [µM] | EC50 (KU812 cell line) [µM] | IC50 [3] [µM] | IC50 (CDK9/cyclin T1) [µM] | IC50 (CDK2/Cyclin A2) [µM] | IC50 [4] [µM] | IC50 [5] [µM]
1 | O=C(O)c1nc2ccccc2nc1Nc1ccc2[nH]ccc2c1 | > 10 |  |  |  |  |  |  | 
2 | O=C(O)c1nc2ccccc2nc1Nc1cccc(O)c1 |  | > 10 | 38.9 | > 10 | > 10 | > 10 | > 10 | 
3 | O=C(O)c1nc2ccccc2nc1Nc1ccc(O)cc1 | 0.29 | > 10 | 41.7 | > 10 | > 10 | > 10 | > 10 | 0.098
4 | CCOC(=O)c1nc2ccccc2nc1Nc1ccccc1O | > 10 |  |  |  |  |  |  | 
5 | CCOC(=O)c1nc2ccccc2nc1Nc1ccc(N)cc1 | > 10 |  |  |  |  |  |  | 
6 | CCOC(=O)c1nc2ccccc2nc1Nc1cccc(O)c1 | > 10 |  |  |  |  |  |  | 
7 | Cc1ccc(NC(=O)c2ccc(CN3CCN(C)CC3)cc2)cc1Nc1nccc(-c2cccnc2)n1 [IMATINIB MESYLATE] |  |  | 0.6 |  |  |  |  | 
8 | O=C(O)c1nc2ccccc2nc1Nc1cccc(N2CCOCC2)c1 | 1.01 | > 10 | 57.3 | > 10 | > 10 | > 10 | > 10 | > 10
9 | Nc1cccc(Nc2nc3ccccc3nc2C(=O)[O-])c1.[K+] | 2.8 | > 10 | 63.8 | > 10 | > 10 | > 10 | > 10 | 1.67
10 | CN1CCC(c2ccc(Nc3nc4ccccc4nc3C(=O)O)cc2)CC1 | > 10 |  |  |  |  |  |  | 
11 | CCOC(=O)c1nc2ccccc2nc1Nc1ccc(C2CCN(C)CC2)cc1 | > 10 |  |  |  |  |  |  | 
12 | Nc1ccc(Nc2nc3ccccc3nc2C(=O)O)cc1 | > 10 |  |  |  |  |  |  | 
13 | CCOC(=O)c1nc2ccccc2nc1Nc1cccc(N2CCOCC2)c1 | > 10 |  |  |  |  |  |  | 
14 | NC(=O)c1nc2ccccc2nc1Nc1cccc(N2CCOCC2)c1 | > 10 |  |  |  |  |  |  | 
15 | CCOC(=O)c1nc2ccccc2nc1Nc1ccc(O)cc1 | > 10 |  |  |  |  |  |  | 
16 | CCOC(=O)c1nc2ccccc2nc1Nc1ccc2[nH]ccc2c1 | > 10 |  |  |  |  |  |  | 
17 | CCOC(=O)c1nc2ccccc2nc1Nc1cccc(N)c1 | > 10 |  |  |  |  |  |  | 
18 | O=C(O)c1nc2ccccc2nc1Nc1ccccc1O | 0.76 | > 10 | 178 | > 10 | > 10 | > 10 | > 10 | 0.74
